In brackets after ≈: the same amount, converted by molar mass.

Results on 15 compounds are retold here after ChEMBL document CHEMBL4699546, “Synthesis and structure-activity relationships for tetrahydroisoquinoline-based inhibitors of Mycobacterium tuberculosis” (Bioorg Med Chem, 2020).

Data set [1] in a line: Inhibition of Mycobacterium smegmatis ATPsynthase. Further details: species or system Mycolicibacterium smegmatis.
The nature of data set [2]: Inhibition of human ATPsynthase.
For data set [3], the system named is Mycobacterium tuberculosis. The experiment in a line: Antimycobacterial activity against Mycobacterium tuberculosis H37Rv ATCC 27294 assessed as reduction in bacterial growth incubated for 10 days in under anaerobic condition by luminometric assay. The class given is functional. The following applies: H37Rv ATCC 27294, 240 h, time 10 day. A digest of the protocol: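 Growth inhibition of M.tb H37Rv under non-replicating conditions (LORA), reported as minimum inhibitory concentration in µg/mL; tested at the Institute for Tuberculosis Research, University of Illinois at Chicago.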

Data set [4] can be described thus: Metabolic stability in mouse liver microsomes assessed as intrinsic clearance. The data set is classed as ADME, Microsome. (Liver microsomes are vesicles of endoplasmic reticulum, rich in cytochrome P450 enzymes.)
Data set [5] deals with Mycobacterium tuberculosis. The experiment in a line: Antimycobacterial activity against Mycobacterium tuberculosis H37Rv ATCC 27294 assessed as reduction in bacterial growth incubated for 4 days under aerobic condition by alamar blue based fluorescence assay. The class given is functional. Particulars: H37Rv ATCC 27294, 96 h, time 4 day. A digest of the protocol: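 Replicating aerobic culture of M.tb H37Rv, MABA read-out; value is the minimum inhibitory concentration in µg/mL; assay run at the Institute for Tuberculosis Research, University of Illinois at Chicago.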
(In general: The colour change of resazurin is a common sign of viable cells or microbes.)

The nature of data set [6]: Metabolic stability in human liver microsomes assessed as intrinsic clearance. The class given is ADME, Microsome.
The subject of another data set is Vero. Nature of the data set: Cytotoxicity against African green monkey Vero cells assessed as reduction in cell viability incubated for 72 hrs by MTS-PMS assay. The following applies: Chlorocebus sabaeus. The class given is cell-based. The gist of the method:
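Mammalian cytotoxicity measured in Vero (green monkey kidney epithelial) cells; value reported as IC50 in µg/mL.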

Data set [7] concerns ATP synthase (human vs Mycobacterium smegmatis). Nature of the data set: Selectivity index, ratio of IC50 for human ATPsynthase to IC50 for Mycobacterium smegmatis ATPsynthase. The class given is toxicity. The following applies: read-out: Ratio IC50.

As a reminder, the IC50 is the point on the concentration scale where inhibition reaches its midpoint. On to `Cc1ccc(N2CCN(C)CC2)c2c1CCN(C(=O)N1CCC(Oc3ccccc3C(F)(F)F)CC1)C2`, for which the IC50 in data set [1] is 6.2 µg/mL (≈ 12 µM); in data set [2], 48 µg/mL (≈ 92.9 µM).

One may read the MIC90 as an inhibitory concentration at the 90% level, which refers to growth in some studies and to a panel of isolates in others. With `Cc1cc(Cl)ccc1-c1ccc(CN2CCc3c(C)ccc(N4CCN(C)CC4)c3C2)nc1`, the MIC90 turned out to be 5.2 µg/mL (≈ 11.3 µM) in data set [3] and 0.79 µg/mL (≈ 1.71 µM) in data set [5]. In addition, the CLH in data set [4] turned out to be 14.3 mL/h/kg; in data set [6], 5.52 mL/h/kg. Further, the IC50 in the data set on Vero was 14 µg/mL (≈ 30.4 µM).

As to `Cc1cc(Cl)ccc1-c1ccc(N2CCc3c(C)ccc(N4CCN(C)CC4)c3C2)nc1`, the IC50 was found to be 5.5 µg/mL (≈ 12.3 µM) in data set [1], 22 µg/mL (≈ 49.2 µM) in the data set with Vero and 23 µg/mL (≈ 51.5 µM) in data set [2]. Further, the MIC90 in data set [3] came out at 2.4 µg/mL (≈ 5.37 µM); in data set [5], 1.9 µg/mL (≈ 4.25 µM). The figures for the CLH in data set [4] and in data set [6] were 2.1 mL/h/kg and 1.32 mL/h/kg, respectively.

As for `Cc1ccc(N2CCN(C)CC2)c2c1CCN(C(=O)Nc1ccc(-c3cc(C(F)(F)F)cc(C(F)(F)F)c3)cn1)C2`, the results for the IC50 in data set [1] and in data set [2] were 14 µg/mL (≈ 24.2 µM) and 13 µg/mL (≈ 22.5 µM), respectively.

Consider `COc1ccc(N2CCN(C)CC2)c2c1CCN(c1ccc(-c3cc(C(F)(F)F)cc(C(F)(F)F)c3)cn1)C2`, for which the MIC90 in data set [3] was 12 µg/mL (≈ 21.8 µM); in data set [5] it was 7.9 µg/mL (≈ 14.3 µM). Besides, the half-inhibitory concentration (IC50) in the data set with Vero amounted to 19 µg/mL (≈ 34.5 µM).

In the case of `CCc1ccc(N2CCN(C)CC2)c2c1CCN(C(=O)Nc1ccc(-c3ccc(C(F)(F)F)cc3)cn1)C2`, the figures for the IC50 in data set [1] and in data set [2] were 2.2 µg/mL (≈ 4.2 µM) and 7.2 µg/mL (≈ 13.8 µM), respectively. In addition, the CLH in data set [4] is 48.6 mL/h/kg; in data set [6], 6.42 mL/h/kg.

With `Cc1cc(Cl)ccc1-c1ccc(NC(=O)N2CCc3c(F)ccc(N4CCN(C)CC4)c3C2)nc1`, the IC50 in data set [1] was determined as 1.8 µg/mL (≈ 3.64 µM); in data set [2], 17 µg/mL (≈ 34.4 µM). Besides, the results for the CLH in data set [4] and in data set [6] were 3.9 mL/h/kg and 3 mL/h/kg, respectively.

Turning to `CN1CCN(c2cccc3c2CN(Cc2ccc(-c4ccc(Cl)cc4)cn2)CC3)CC1`, the concentration for half-maximal inhibition (IC50) in data set [1] was 7.2 µg/mL (≈ 16.6 µM); in data set [2], greater than 500 µg/mL. In addition, the figures for the CLH in data set [4] and in data set [6] were 14.3 mL/h/kg and 7.26 mL/h/kg, respectively. The selectivity ratio in data set [7] was greater than 70.

Take `Cc1ccc(N2CCN(C)CC2)c2c1CCN(c1ccc(-c3ccc(C(C)(C)C)cc3)cn1)C2`: the MIC90 was found to be 3.4 µg/mL (≈ 7.48 µM) in data set [3] and 1.4 µg/mL (≈ 3.08 µM) in data set [5]. Moreover, the CLH stood at 3.36 mL/h/kg in data set [4] and 2.46 mL/h/kg in data set [6]. For the same compound, the IC50 with Vero amounted to 18 µg/mL (≈ 39.6 µM).

Regarding `COc1ccc(N2CCN(C)CC2)c2c1CCN(C(=O)Nc1ccc(-c3ccc(Cl)cc3Cl)cn1)C2`, the figures for the IC50 in data set [1] and in data set [2] were 3 µg/mL (≈ 5.7 µM) and 27 µg/mL (≈ 51.3 µM), respectively. In addition, the CLH in data set [4] came to 35 mL/h/kg; in data set [6], 2.88 mL/h/kg.

Consider `CN1CCN(c2cccc3c2CN(C(=O)Nc2ccc(-c4ccc(OC(F)(F)F)cc4)cn2)CC3)CC1`, for which the values for the IC50 in data set [1] and in data set [2] were 6.2 µg/mL (≈ 12.1 µM) and greater than 500 µg/mL, respectively. The selectivity ratio in data set [7] is greater than 80.

In the case of `COc1ccc(N2CCN(C)CC2)c2c1CCN(Cc1ccc(-c3ccc(Cl)cc3C)cn1)C2`, the MIC90 in data set [3] was found to be 6.1 µg/mL (≈ 12.8 µM); in data set [5] it was 1.8 µg/mL (≈ 3.77 µM). The IC50 with Vero is 12 µg/mL (≈ 25.2 µM).

With `COc1ccc(N2CCN(C)CC2)c2c1CCN(C(=O)Nc1ccc(-c3ccc(Cl)cc3C)cn1)C2`, the concentration for half-maximal inhibition (IC50) in data set [1] came to 6.3 µg/mL (≈ 12.4 µM); in data set [2], 20 µg/mL (≈ 39.5 µM).

With `Cc1ccc(N2CCN(C)CC2)c2c1CCN(C(=O)N1CCC(Oc3ccc(OC(F)(F)F)cc3)CC1)C2`, the values for the CLH in data set [4] and in data set [6] were 2.4 mL/h/kg and 2.88 mL/h/kg, respectively.

`COc1nc2ccc(Br)cc2cc1[C@@H](c1ccccc1)[C@@](O)(CCN(C)C)c1cccc2ccccc12` [BEDAQUILINE]: the IC50 in data set [2] is greater than 1000 µg/mL.
